Published values of several laboratories.
Lines come from different studies, so protocols differ.
Target: Casein kinase I isoform gamma-2 (CSNK1G2, Homo sapiens, UniProt P78368)

The remaining signal of `C[C@@H]1CCN(C(=O)CC#N)C[C@@H]1N(C)c1ncnc2[nH]ccc12` is reported as 95.4% (cell-free assay, inhibitor; 0.5 µM).
With `COc1cc2ncnc(Nc3ccc(Oc4ccccc4)c(C)c3C)c2cc1OC` the inhibition was 1% (enzyme activity, inhibitor; 1 µM).
`Cc1ccc(Nc2nccc(N(C)c3ccc4c(C)n(C)nc4c3)n2)cc1S(N)(=O)=O` gave a remaining signal of 96.9% (cell-free assay, inhibitor; 0.5 µM).
With `CC1=C(C#N)[C@@H](c2ccc3[nH]nc(C)c3c2)C(C#N)=C(c2ccc(Cl)cc2)N1` the remaining binding was 100% (cell-free assay, competition with immobilised ligand; 1 µM).
`O=C(Nc1cnn(-c2csc(C(=O)NC3COC3)c2)c1)Nc1ccccc1Cl` gave a remaining activity of 98.5% (enzyme activity, inhibitor; 5 µM).
`NS(=O)(=O)c1cc(NC(=O)C2(c3ccccc3Cl)CC2)ccc1Oc1cccc(Cl)c1` has a remaining binding of 82% (cell-free assay, competition with immobilised ligand; 1 µM).
For `COc1cc(Cl)c(C(=O)N[C@@H](CN[C@H]2CC[C@@H](N)CC2)Cc2ccc(C#N)cc2)cc1-c1ccc(CN[C@H](C)c2ccc(C)cc2)o1`, the remaining activity was 112% (enzyme activity, inhibitor; 1 µM).
`CCCOc1ccc([C@@H]2[C@@H](C(=O)O)[C@H](c3ccc4c(c3)OCO4)CN2CC(=O)Nc2c(CC)cccc2CC)cc1` gave a remaining binding of 96% (cell-free assay, competition with immobilised ligand; 1 µM).
The inhibition of `O=C(CSc1nc2nccnc2c(=O)n1CCc1ccccc1)Nc1nccs1` is reported as 14% (enzyme activity, inhibitor; 10 µM).
The remaining signal of `N#CCCc1ccc2c(c1)-c1[nH]c3ccc([N+](=O)[O-])cc3c1CC(=O)N2` is reported as 84.8% (cell-free assay; 0.5 µM).
`CCc1ccccc1C(=O)Nc1n[nH]c2c(C)c(F)c(C3C(C#N)=C(C)N(C)C(C)=C3C#N)cc12` has a remaining binding of 97% (cell-free assay, competition with immobilised ligand; 1 µM).
For `CC(C)(C)c1nc(-c2cccc(NS(=O)(=O)c3c(F)cccc3F)c2F)c(-c2ccnc(N)n2)s1`, the remaining activity was 101% (enzyme activity, inhibitor, radiometric; 1 µM).
For `C[C@@H](c1cccc(C#N)c1)n1cc(Cl)cc(C(N)=O)c1=N`, the remaining binding was 100% (cell-free assay, competition with immobilised ligand; 1 µM).
`Cc1sc(C(=O)NC2COC2)cc1-n1cc(NC(=O)Nc2c(F)cccc2Cl)cn1` gave a remaining activity of 104% (enzyme activity, inhibitor; 10 µM).
The remaining binding of `Nc1cnc(N2CCc3cc(S(=O)(=O)Nc4c(F)cc(Cl)cc4F)cc(N4CCCC4=O)c32)nc1` is reported as 88% (cell-free assay, competition with immobilised ligand; 1 µM).
`CNC(=O)c1cc(Oc2ccc(NC(=O)Nc3ccc(Cl)c(C(F)(F)F)c3)cc2)ccn1` has an inhibition of -4% (enzyme activity, inhibitor; 10 µM).
For `Cc1cc(NC(=O)c2cccc3cc(-c4cccc5[nH]nc(N)c45)ccc23)ccc1F`, the activity vs control was 102% (enzyme activity, inhibitor; 0.1 µM).
`CN1CCN(c2cnc3c(C4CCN(C(=O)c5ccc(OC(F)(F)F)cc5N)CC4)ncnc3c2)CC1` has a remaining binding of 100% (cell-free assay, competition with immobilised ligand; 1 µM).
With `CCCS(=O)(=O)Nc1ccc(F)c(C(=O)c2c[nH]c3ncc(-c4ccc(Cl)cc4)cc23)c1F` the inhibition was less than 10% (enzyme activity, inhibitor; 1 µM).
`CN(CCCC(F)(F)F)c1nccc(-c2cnn3ncccc23)n1` gave a remaining binding of 100% (binding; 1 µM).
With `C#Cc1cccc(Nc2ncnc3cc(OCCOC)c(OCCOC)cc23)c1` the remaining signal was 98.3% (cell-free assay; 0.5 µM).
With `Cc1ccc(NC(=O)c2ccc(C)c(C(F)(F)F)c2)cc1C#Cc1nn(C2CCC(O)CC2)c2ncnc(N)c12` (stereo not shown) the remaining signal was 114% (cell-free assay; 10 µM).
